Measured values: ChEMBL document CHEMBL1135791, “Lysergamides of isomeric 2,4-dimethylazetidines map the binding orientation of the diethylamide moiety in the potent hallucinogenic agent N,N-diethyllysergamide (LSD)” (J Med Chem, 2002)
Several values for one entry are separate records, joined by “and”; a condition that tells them apart may be missing. Equal entries are not always repeated.

Experiments:
[1] = target: T1, 5-hydroxytryptamine receptor 2B (Homo sapiens, UniProt P41595); assay: Binding affinities against 5-hydroxytryptamine 2B receptor
Summary of the method: (§1)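 Screening-panel competition binding. […] Each Ki was replicated 2–3 times and is reported as mean ± SEM from nonlinear fitting. Receptor source and radioligand are not given beyond an online protocol.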

Rattus norvegicus [2] = assay: Compound was evaluated for the percentage of rats selecting the drug lever (SDL) following a dose of 0.02 mg/kg and 0.049 uM/kg; assay type: functional
D(2) dopamine receptor [3] = target: T2, D(2) dopamine receptor (Homo sapiens, UniProt P14416); assay: Binding affinity against Dopamine receptor D2; summary of the method: as §1
Rattus norvegicus [4] = assay: Compound was evaluated for the percentage of rats selecting the drug lever (SDL) following a dose of 0.16 mg/kg and 0.388 uM/kg; assay type: functional
Summary of the method: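 Test drug was given ip 30 min before sessions run under extinction, with ≥8 rats per dose. The first lever reaching 50 presses scored as selected. No completion within 5 min counted as disruption.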

Rattus norvegicus [5] = assay: Compound was evaluated for the percentage of rats selecting the drug lever (SDL) following a dose of 0.04 mg/kg and 0.097 uM/kg; assay type: functional
Histamine H1 receptor [6] = target: T3, Histamine H1 receptor (Homo sapiens, UniProt P35367); assay: Binding affinity against Histamine H1 receptor; summary of the method: as §1
Rattus norvegicus [7] = assay: Compound was evaluated for effective dose measured in mg/kg following a dose of 0.04 mg/kg and 0.097 uM/kg (95%CI); assay type: functional
[8] = target: T4, 5-hydroxytryptamine receptor 1D (Homo sapiens, UniProt P28221); assay: Binding affinities against 5-hydroxytryptamine 1D receptor alpha; summary of the method: as §1
[9] = target: T5, 5-hydroxytryptamine receptor 5A (Homo sapiens, UniProt P47898); assay: Binding affinities against 5-hydroxytryptamine 5A receptor; summary of the method: as §1
[10] = target: T6, 5-hydroxytryptamine receptor 1A (Homo sapiens, UniProt P08908); assay: Binding affinity against 5-hydroxytryptamine 1A receptor using [3H]8-OH-DPAT as radioligand
T6 sequence (P08908 whole entry): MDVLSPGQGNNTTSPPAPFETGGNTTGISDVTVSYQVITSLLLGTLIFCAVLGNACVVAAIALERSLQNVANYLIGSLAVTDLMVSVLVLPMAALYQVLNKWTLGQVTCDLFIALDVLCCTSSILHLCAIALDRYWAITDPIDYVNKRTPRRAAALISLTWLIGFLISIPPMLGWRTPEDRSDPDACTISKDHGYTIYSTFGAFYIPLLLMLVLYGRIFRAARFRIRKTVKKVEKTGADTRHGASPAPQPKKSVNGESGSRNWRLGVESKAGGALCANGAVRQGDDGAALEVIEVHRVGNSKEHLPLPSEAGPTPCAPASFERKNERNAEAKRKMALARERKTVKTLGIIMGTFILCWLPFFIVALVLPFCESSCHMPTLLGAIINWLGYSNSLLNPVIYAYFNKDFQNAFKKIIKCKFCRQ
Summary of the method: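 Competition binding at human 5-HT1A stably expressed in CHO cells (maintained in MEM, 10% dialyzed FBS, hygromycin B; serum-free 5 h before harvest, pellets stored –80 °C). 0.80 nM [3H]8-OH-DPAT, buffer 50 mM Tris/0.5 mM EDTA/10 mM MgCl2 pH 7.4, 60 min at 25 °C, filtration.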

Rattus norvegicus [11] = assay: Compound was evaluated for effective dose measured in mg/kg following a dose of 0.08 mg/kg and 0.194 uM/kg (95%CI); range 0.030-0.075; assay type: functional
[12] = target: 5-hydroxytryptamine receptor 7 (Homo sapiens, UniProt P34969); assay: Binding affinities against 5-hydroxytryptamine 7 receptor
[13] = target: 5-hydroxytryptamine receptor 1E (Homo sapiens, UniProt P28566); assay: Binding affinity towards 5-hydroxytryptamine 1E receptor; summary of the method: as §1
D(1A) dopamine receptor [14] = target: T7, D(1A) dopamine receptor (Mus musculus, UniProt Q61616); assay: Binding affinity against Dopamine receptor D1; summary of the method: as §1
[15] = target: T8, 5-hydroxytryptamine receptor 6 (Homo sapiens, UniProt P50406); assay: Binding affinities against 5-hydroxytryptamine 6 receptor; summary of the method: as §1
Rattus norvegicus [16] = assay: Compound was evaluated for the percentage of rats disrupted following a dose of 0.02 mg/kg and 0.049 uM/kg; assay type: functional
Summary of the method: (§2)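 LSD-trained rats (0.08 mg/kg ip vs saline, two-lever, FR50) were given the test drug ip 30 min before extinction sessions, with ≥8 rats per dose. A session was scored as disrupted if 50 presses on one lever were not completed within 5 min. The value is the percentage of rats disrupted at each dose.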

D(1A) dopamine receptor [17] = target: T7, D(1A) dopamine receptor; assay: Binding affinity towards Dopamine receptor D1; summary of the method: as §1
Rattus norvegicus [18] = assay: Compound was evaluated for the percentage of rats selecting the drug lever (SDL) following a dose of 0.08 mg/kg and 0.194 uM/kg; assay type: functional
Histamine H1 receptor [19] = target: T3, Histamine H1 receptor; assay: Binding affinity towards Histamine H1 receptor
Summary of the method: (§3)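 Screening-panel competition binding. Each Ki was replicated 2–3 times and is reported as mean ± SEM from nonlinear fitting. Receptor source and radioligand are not given beyond an online protocol.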

D(2) dopamine receptor [20] = target: T2, D(2) dopamine receptor; assay: Binding affinity towards Dopamine receptor D2
[21] = target: T8, 5-hydroxytryptamine receptor 6; assay: Binding affinities towards 5-hydroxytryptamine 6 receptor; summary of the method: as §3
Rattus norvegicus [22] = assay: Compound was evaluated for effective dose measured in nmol/kg following a dose of 0.04 mg/kg and 0.097 uM/kg (95%CI); assay type: functional
Rattus norvegicus [23] = assay: Compound was evaluated for effective dose measured in mg/kg following a dose of 0.04 mg/kg and 0.097 uM/kg (95%CI); range 0.027-0.11; assay type: functional
[24] = target: T1, 5-hydroxytryptamine receptor 2B; assay: Binding affinities towards 5-hydroxytryptamine 2B receptor; summary of the method: as §1
[25] = target: T6, 5-hydroxytryptamine receptor 1A; assay: Binding affinity towards 5-hydroxytryptamine 1A receptor using [3H]8-OH-DPAT as radioligand
[26] = target: T4, 5-hydroxytryptamine receptor 1D; assay: Binding affinities towards 5-hydroxytryptamine 1D receptor alpha; summary of the method: as §1
[27] = target: T5, 5-hydroxytryptamine receptor 5A; assay: Binding affinities towards 5-hydroxytryptamine 5A receptor
Rattus norvegicus [28] = assay: Compound was evaluated for the percentage of rats disrupted following a dose of 0.01 mg/kg and 0.025 uM/kg; assay type: functional; summary of the method: as §2
Rattus norvegicus [29] = assay: Compound was evaluated for effective dose measured in mg/kg following a dose of 0.04 mg/kg and 0.097 uM/kg (95%CI); range 0.007-0.016; assay type: functional
Rattus norvegicus [30] = assay: Compound was evaluated for the percentage of rats selecting the drug lever (SDL) following a dose of 0.01 mg/kg and 0.025 uM/kg; assay type: functional
Rattus norvegicus [31] = assay: Compound was evaluated for effective dose measured in mg/kg following a dose of 0.02 mg/kg and 0.049 uM/kg (95%CI); assay type: functional
Rattus norvegicus [32] = assay: Effective dose as nmol/kg after 0.02 mg/kg, 0.046 uM/kg dose (95%CI); assay type: functional
D(1A) dopamine receptor [33] = target: T7, D(1A) dopamine receptor; assay: Binding affinities towards Dopamine receptor D1; summary of the method: as §1
Rattus norvegicus [34] = assay: Percentage of rats disrupted after 0.01 mg/kg, 0.023 uM/kg dose; assay type: functional; summary of the method: as §2
Rattus norvegicus [35] = assay: Effective dose in rats as nmol/kg after 0.04 mg/kg, 0.093 uM/kg dose (95%CI); assay type: functional
Rattus norvegicus [36] = assay: Percentage of rats selecting drug lever (SDL) after 0.08 mg/kg, 0.186 uM/kg dose; assay type: functional
Rattus norvegicus [37] = assay: Percentage of rats selecting drug lever (SDL) after 0.04 mg/kg, 0.093 uM/kg dose; assay type: functional
Rattus norvegicus [38] = assay: Percentage of rats disrupted after 0.02 mg/kg, 0.046 uM/kg dose; assay type: functional; summary of the method: as §2
Rattus norvegicus [39] = assay: Percentage of rats selecting the drug lever (SDL) after 0.02 mg/kg, 0.046 uM/kg dose; assay type: functional
D(1B) dopamine receptor = D(1B) dopamine receptor (Homo sapiens, UniProt P21918); assay: Binding affinity towards Dopamine receptor D5; summary of the method: as §3
[40] = target: T4, 5-hydroxytryptamine receptor 1D; assay: Binding affinity towards 5-hydroxytryptamine 1D receptor alpha using [3H]8-OH-DPAT as radioligand
D(3) dopamine receptor = D(3) dopamine receptor (Homo sapiens, UniProt P35462); assay: Binding affinity towards Dopamine receptor D3
Rattus norvegicus [41] = assay: Percentage of rats selecting the drug lever (SDL) after 0.01 mg/kg, 0.023 uM/kg dose; assay type: functional
D(4) dopamine receptor = target: T9, D(4) dopamine receptor (Homo sapiens, UniProt P21917); assay: Binding affinity towards Dopamine receptor D4; summary of the method: as §3
T9 sequence (P21917 whole entry): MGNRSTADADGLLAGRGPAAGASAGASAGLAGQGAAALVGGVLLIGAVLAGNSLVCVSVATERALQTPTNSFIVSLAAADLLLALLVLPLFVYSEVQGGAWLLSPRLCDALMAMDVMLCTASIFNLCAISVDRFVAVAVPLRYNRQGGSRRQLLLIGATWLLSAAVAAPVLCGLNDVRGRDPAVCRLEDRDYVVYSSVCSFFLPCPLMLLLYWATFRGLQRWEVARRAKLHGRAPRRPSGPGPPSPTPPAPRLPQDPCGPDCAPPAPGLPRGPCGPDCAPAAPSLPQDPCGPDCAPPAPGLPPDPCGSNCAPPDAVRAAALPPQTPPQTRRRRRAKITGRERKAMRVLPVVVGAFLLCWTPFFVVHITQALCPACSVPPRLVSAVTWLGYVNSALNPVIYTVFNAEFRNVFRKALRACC

Rattus norvegicus [42] = assay: Percentage of rats disrupted after 0.04 mg/kg, 0.093 uM/kg dose; assay type: functional; summary of the method: as §2
Rattus norvegicus [43] = assay: Percentage of rats disrupted after 0.08 mg/kg, 0.186 uM/kg dose (95%CI); assay type: functional; summary of the method: as §2

Sequence of 5-hydroxytryptamine receptor 1E (P28566 whole entry): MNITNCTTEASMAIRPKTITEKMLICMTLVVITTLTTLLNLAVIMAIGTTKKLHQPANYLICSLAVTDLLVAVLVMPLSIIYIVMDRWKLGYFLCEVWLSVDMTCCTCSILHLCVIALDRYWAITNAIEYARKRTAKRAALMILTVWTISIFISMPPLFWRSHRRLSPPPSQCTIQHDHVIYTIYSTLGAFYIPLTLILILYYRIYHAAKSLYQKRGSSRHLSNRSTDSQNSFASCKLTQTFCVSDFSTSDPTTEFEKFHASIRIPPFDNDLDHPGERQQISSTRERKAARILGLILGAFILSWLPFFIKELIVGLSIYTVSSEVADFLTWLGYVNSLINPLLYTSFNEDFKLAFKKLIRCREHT
T1 sequence (P41595 whole entry): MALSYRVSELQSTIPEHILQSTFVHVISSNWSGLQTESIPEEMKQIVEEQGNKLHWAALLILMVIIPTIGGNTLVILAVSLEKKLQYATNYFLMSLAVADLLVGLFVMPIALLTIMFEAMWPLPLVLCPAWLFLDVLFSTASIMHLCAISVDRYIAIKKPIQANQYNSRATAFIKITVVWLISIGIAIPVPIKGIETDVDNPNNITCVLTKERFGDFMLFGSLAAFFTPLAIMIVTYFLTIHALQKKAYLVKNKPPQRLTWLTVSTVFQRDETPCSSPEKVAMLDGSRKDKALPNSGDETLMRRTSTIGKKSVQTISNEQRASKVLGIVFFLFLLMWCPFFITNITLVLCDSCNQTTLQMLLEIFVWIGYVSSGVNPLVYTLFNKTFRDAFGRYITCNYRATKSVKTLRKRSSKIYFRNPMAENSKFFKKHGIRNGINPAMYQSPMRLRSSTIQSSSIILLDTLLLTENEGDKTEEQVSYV
T7 sequence (Q61616 whole entry): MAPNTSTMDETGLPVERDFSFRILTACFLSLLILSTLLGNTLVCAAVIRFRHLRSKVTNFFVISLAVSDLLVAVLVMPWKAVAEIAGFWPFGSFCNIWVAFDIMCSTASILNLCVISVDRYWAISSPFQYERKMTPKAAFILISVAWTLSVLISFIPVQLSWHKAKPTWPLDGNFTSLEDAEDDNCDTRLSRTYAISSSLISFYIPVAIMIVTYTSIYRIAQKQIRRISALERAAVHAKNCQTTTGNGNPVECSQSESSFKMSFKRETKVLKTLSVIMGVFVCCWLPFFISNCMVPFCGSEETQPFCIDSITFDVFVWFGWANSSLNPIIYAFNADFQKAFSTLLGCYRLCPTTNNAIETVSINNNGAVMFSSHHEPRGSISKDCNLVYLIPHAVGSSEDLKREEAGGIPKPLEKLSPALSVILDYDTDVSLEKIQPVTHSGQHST
T8 sequence (P50406 whole entry): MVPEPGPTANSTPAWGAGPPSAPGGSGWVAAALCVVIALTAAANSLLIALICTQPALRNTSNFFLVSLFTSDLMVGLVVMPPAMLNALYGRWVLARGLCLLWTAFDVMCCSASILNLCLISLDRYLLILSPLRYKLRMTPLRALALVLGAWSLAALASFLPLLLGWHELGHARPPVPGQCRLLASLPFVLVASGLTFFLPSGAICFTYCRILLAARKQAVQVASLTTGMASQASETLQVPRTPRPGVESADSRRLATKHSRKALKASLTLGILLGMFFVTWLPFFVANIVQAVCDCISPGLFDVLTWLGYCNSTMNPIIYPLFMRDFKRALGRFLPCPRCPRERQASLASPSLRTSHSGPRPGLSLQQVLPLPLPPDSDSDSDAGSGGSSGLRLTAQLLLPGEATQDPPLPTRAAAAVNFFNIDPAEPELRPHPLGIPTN
T4 sequence (P28221 whole entry): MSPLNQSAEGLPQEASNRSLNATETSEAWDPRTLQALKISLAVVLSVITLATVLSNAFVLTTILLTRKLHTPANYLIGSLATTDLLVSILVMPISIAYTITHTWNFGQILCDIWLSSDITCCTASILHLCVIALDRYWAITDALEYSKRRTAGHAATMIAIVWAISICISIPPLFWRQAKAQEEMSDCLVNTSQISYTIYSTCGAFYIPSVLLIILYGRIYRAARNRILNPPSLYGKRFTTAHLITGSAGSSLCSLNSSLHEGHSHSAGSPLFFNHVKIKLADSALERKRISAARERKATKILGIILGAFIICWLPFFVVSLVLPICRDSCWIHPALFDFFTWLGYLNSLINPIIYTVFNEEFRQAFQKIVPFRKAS
T3 sequence (P35367 whole entry): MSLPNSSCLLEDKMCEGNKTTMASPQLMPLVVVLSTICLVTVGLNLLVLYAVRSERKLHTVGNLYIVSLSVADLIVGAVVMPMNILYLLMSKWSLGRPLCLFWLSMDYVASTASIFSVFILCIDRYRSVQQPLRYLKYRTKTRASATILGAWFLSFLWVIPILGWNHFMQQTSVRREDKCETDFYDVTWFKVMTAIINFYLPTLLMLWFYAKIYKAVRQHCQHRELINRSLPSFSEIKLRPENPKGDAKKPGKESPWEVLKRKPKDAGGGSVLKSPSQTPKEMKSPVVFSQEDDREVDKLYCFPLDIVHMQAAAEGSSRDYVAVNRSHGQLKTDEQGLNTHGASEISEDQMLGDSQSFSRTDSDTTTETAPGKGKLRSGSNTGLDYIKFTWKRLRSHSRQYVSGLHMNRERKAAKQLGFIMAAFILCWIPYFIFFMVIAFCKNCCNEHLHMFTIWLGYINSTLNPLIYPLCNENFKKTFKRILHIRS
T5 sequence (P47898 whole entry): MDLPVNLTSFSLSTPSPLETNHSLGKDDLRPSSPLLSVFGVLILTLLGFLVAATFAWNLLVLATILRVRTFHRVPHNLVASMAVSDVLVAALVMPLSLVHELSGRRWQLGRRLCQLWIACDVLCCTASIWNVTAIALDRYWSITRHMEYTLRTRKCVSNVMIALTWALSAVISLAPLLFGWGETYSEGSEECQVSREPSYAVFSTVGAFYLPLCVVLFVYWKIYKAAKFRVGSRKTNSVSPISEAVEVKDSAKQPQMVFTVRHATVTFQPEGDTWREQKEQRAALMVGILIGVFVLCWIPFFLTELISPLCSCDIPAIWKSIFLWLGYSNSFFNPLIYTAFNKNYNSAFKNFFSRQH
T2 sequence (P14416 whole entry): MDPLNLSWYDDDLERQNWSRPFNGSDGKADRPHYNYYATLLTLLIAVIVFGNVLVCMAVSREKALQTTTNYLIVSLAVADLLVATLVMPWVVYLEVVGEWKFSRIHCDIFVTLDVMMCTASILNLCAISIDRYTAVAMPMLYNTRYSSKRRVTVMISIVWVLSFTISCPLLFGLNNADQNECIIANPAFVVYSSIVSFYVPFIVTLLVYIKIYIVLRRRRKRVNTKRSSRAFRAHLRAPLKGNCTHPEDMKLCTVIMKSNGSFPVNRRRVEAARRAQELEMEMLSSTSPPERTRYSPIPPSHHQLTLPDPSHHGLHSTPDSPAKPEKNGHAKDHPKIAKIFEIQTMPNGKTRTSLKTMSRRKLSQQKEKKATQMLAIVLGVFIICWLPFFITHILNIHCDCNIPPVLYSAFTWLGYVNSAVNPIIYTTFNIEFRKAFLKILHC
Sequence of D(3) dopamine receptor (P35462 whole entry): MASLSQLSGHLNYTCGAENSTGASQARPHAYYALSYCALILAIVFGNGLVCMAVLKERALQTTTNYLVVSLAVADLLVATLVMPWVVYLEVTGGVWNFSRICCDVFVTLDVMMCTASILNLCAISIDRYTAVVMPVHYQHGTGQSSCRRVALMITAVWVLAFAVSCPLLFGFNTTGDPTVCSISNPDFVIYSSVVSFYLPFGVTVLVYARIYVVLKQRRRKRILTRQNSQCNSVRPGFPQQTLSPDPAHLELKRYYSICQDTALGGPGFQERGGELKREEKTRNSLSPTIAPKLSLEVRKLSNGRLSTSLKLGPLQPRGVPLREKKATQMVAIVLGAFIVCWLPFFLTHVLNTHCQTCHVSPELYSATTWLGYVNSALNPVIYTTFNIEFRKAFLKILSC
Sequence of 5-hydroxytryptamine receptor 7 (P34969 whole entry): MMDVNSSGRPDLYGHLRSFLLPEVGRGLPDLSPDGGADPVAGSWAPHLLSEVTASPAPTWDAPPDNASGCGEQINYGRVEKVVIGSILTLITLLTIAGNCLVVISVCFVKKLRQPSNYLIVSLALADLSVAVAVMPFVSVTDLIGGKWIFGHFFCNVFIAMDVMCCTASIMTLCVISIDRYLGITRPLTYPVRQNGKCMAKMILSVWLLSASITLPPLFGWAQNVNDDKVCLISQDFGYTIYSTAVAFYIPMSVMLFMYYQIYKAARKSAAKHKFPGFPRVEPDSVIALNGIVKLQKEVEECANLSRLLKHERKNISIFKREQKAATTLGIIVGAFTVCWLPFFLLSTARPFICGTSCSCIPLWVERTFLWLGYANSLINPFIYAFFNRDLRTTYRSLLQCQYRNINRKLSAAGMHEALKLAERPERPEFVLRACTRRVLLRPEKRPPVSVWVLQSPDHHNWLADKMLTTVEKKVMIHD
Sequence of D(1B) dopamine receptor (P21918 whole entry): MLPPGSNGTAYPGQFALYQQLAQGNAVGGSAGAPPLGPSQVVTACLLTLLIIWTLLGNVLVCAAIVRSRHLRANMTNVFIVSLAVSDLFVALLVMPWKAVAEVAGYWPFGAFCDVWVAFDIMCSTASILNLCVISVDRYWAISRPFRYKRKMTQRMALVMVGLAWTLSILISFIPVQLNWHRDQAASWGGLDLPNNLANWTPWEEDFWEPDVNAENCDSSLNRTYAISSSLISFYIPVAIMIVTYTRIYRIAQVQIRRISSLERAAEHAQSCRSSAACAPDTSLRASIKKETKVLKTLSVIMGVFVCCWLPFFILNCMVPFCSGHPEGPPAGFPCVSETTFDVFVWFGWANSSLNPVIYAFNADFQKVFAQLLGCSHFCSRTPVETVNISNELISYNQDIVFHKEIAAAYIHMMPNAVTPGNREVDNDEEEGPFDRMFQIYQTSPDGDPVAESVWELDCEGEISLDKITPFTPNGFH

C[C@@H]1C[C@H](C)N1C(=O)[C@@H]1C=C2c3cccc4[nH]cc(c34)CC2N(C)C1 (some centres not stated)
Ki [1]: 44 nM | D (Rattus norvegicus [2]): 0% | Ki (D(2) dopamine receptor [3]): 60 nM | ED50 (Rattus norvegicus [4]): 0.03 mg/kg | D (Rattus norvegicus [5]): 0% | SDL (Rattus norvegicus [5]): 33% | Ki (Histamine H1 receptor [6]): 500 nM | D (Rattus norvegicus [7]): 20% | SDL (Rattus norvegicus [7]): 70% | Ki [8]: 3.7 nM | Ki [9]: 16 nM | Ki [10]: 1.1 nM | ED50 (Rattus norvegicus [11]): 0.047 mg/kg | Ki [12]: 12 nM | Ki [13]: 200 nM | Ki (D(1A) dopamine receptor [14]): 230 nM | Ki [15]: 13 nM | D (Rattus norvegicus [16]): 12%

C[C@@H]1C[C@@H](C)N1C(=O)[C@@H]1C=C2c3cccc4[nH]cc(c34)CC2N(C)C1 (some centres not stated)
D (Rattus norvegicus [2]): 0% | Ki (D(1A) dopamine receptor [17]): 340 nM | ED50 (Rattus norvegicus [18]): 0.027 mg/kg | SDL (Rattus norvegicus [18]; 0.08 mg/kg): 25% and 56% | Ki (Histamine H1 receptor [19]): 1400 nM | Ki (D(2) dopamine receptor [20]): 330 nM | Ki [21]: 61 nM | SDL (Rattus norvegicus [4]): 40% | D (Rattus norvegicus [5]): 10% | ED50 (Rattus norvegicus [22]): 0.066 µmol/kg | D (Rattus norvegicus [7]): 17% | ED50 (Rattus norvegicus [7]): 0.055 mg/kg | SDL (Rattus norvegicus [23]): 80% | Ki [24]: 310 nM | Ki [25]: 6.8 nM | Ki [26]: 2 nM | Ki [13]: 140 nM | D (Rattus norvegicus [16]): 0% | Ki [27]: 13 nM

C[C@H]1C[C@H](C)N1C(=O)[C@@H]1C=C2c3cccc4[nH]cc(c34)CC2N(C)C1 (some centres not stated)
D (Rattus norvegicus [2]): 0% | D (Rattus norvegicus [28]): 6% | Ki (D(1A) dopamine receptor [17]): 290 nM | SDL (Rattus norvegicus [18]): 50% | SDL (Rattus norvegicus [29]): 100% | Ki (Histamine H1 receptor [19]): 2500 nM | Ki (D(2) dopamine receptor [20]): 110 nM | Ki [21]: 15 nM | SDL (Rattus norvegicus [5]): 67% and 90% | D (Rattus norvegicus [30]): 7% | Ki [24]: 27 nM | Ki [25]: 0.45 nM | Ki [26]: 2.4 nM | Ki [13]: 280 nM | ED50 (Rattus norvegicus [16]): 0.025 µmol/kg | D (Rattus norvegicus [31]): 0% | ED50 (Rattus norvegicus [31]): 0.01 mg/kg | Ki [27]: 27 nM

CCN(CC)C(=O)[C@@H]1C=C2c3cccc4[nH]cc(c34)C[C@H]2N(C)C1 [LYSERGIDE]
ED50 (Rattus norvegicus [32]): 0.045 µmol/kg | Ki (D(1A) dopamine receptor [33]): 180 nM | D (Rattus norvegicus [34]): 0% | ED50 (Rattus norvegicus [35]): 0.032 µmol/kg | SDL (Rattus norvegicus [36]): 100% | Ki (D(2) dopamine receptor [20]): 120 nM | SDL (Rattus norvegicus [37]): 75% | D (Rattus norvegicus [38]): 0% | SDL (Rattus norvegicus [39]): 58% | Ki (D(1B) dopamine receptor): 340 nM | Ki [40]: 3.9 nM | Ki (D(3) dopamine receptor): 27 nM | Ki [13]: 93 nM | SDL (Rattus norvegicus [41]): 17% | Ki (D(4) dopamine receptor): 56 nM | D (Rattus norvegicus [42]): 0% | D (Rattus norvegicus [43]): 0%
